≈ marks a conversion by molar mass, not a printed value.
Columns and labels:
[1] = system: Radical scavenging activity; assay: Antioxidant activity assessed as DPPH radical scavenging activity; assay type: functional
How it was run: (§1)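 DPPH (100 μM) in absolute methanol, compounds at 0–1000 μg/mL, in triplicate. After 30 min in the dark at room temperature, absorbance read at 515 nm against a blank. Percent decoloration taken relative to a methanol-treated control with DPPH and no sample; IC50 calculated in μg/mL.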

[2] = DPPH radical scavenging activity assessed as ascorbic acid equivalent antioxidant capacity; assay type: functional
How it was run: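 DPPH IC50 determined as above (100 μM DPPH in methanol, 30 min dark, room temperature, 515 nm). AEAC in mg ascorbic acid/g sample calculated as IC50(ascorbate)/IC50(sample) × 1000.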

[3] = Protective index against GS radical-induced curcumin depletion at 10 ug/ml irradiated at 100 Gy
How it was run: (§2)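 Reaction solution: 20 μM curcumin and 15 mM GSH in 60% methanol, with sample at 10 μg/mL. Control had no sample. Solutions were γ-irradiated to generate GS• radicals; doses up to 250 Gy, with PI reported at 100 Gy. Curcumin depletion followed by absorbance at 425 nm against a blank. Protective index (%) derived from depletion with versus without sample.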

[4] = Antioxidant activity assessed as inhibition of glutathione-induced curcumin depletion at 10 ug/ml; assay type: functional; how it was run: as §2
[5] = system: Radical scavenging activity; assay: Antioxidant activity assessed as DPPH radical scavenging activity at 250 ug/ml; assay type: functional; how it was run: as §1

| Compound | IC50 [1] | Activity [2] | PI [3] | INH [4] | Activity [5] |
| --- | --- | --- | --- | --- | --- |
| COc1cccc2cc(C(=O)c3ccc(C)cc3)c(=S)oc12 | 233.71 µg/mL (≈ 753 µM) | 16.4 mg/g | 3.65% |  |  |
| COc1cccc2cc(C(C)=O)c(=S)oc12 | 358.67 µg/mL (≈ 1530 µM) |  |  |  |  |
| COc1cccc2cc(C(=O)c3cccs3)c(=S)oc12 | 31.2 µg/mL (≈ 103 µM) | 121 mg/g | 56.9% | 2.41 µM |  |
| CC(=O)c1cc2ccccc2oc1=S | 35.01 µg/mL (≈ 171 µM) | 111 mg/g | 45.8% | 3.27 µM |  |
| COc1ccc(C(=O)c2cc3cc(Br)ccc3oc2=S)cc1 | 1112.83 µg/mL (≈ 2970 µM) |  |  |  |  |
| COc1ccc(C(=O)c2cc3cccc(OC)c3oc2=S)cc1 | 603.43 µg/mL (≈ 1850 µM) |  |  |  |  |
| O=C(c1ccc(Cl)cc1)c1cc2cc(Br)ccc2oc1=S | 850.41 µg/mL (≈ 2240 µM) |  |  |  |  |
| COc1cccc2cc(C(=O)c3ccccc3)c(=S)oc12 | 98.72 µg/mL (≈ 333 µM) | 38.7 mg/g | 10.9% |  |  |
| COc1cccc2cc(C(=O)c3ccc(Cl)cc3)c(=S)oc12 | 95.57 µg/mL (≈ 289 µM) | 40 mg/g | 25.2% |  |  |
| Cc1ccc(C(=O)c2cc3ccccc3oc2=S)cc1 | 551.57 µg/mL (≈ 1970 µM) |  |  |  |  |
| O=C(c1ccc(Cl)cc1)c1cc2ccccc2oc1=S | 537.58 µg/mL (≈ 1790 µM) |  |  |  |  |
| COc1ccc(C(=O)c2cc3ccccc3oc2=S)cc1 | 1579.25 µg/mL (≈ 5330 µM) |  |  |  | 6.41% |
